Results reported in ChEMBL document CHEMBL3045565, “Microwave synthesis, characterization and bio-efficacy evaluation of novel chalcone based 6-carbethoxy-2-cyclohexen-1-one and 2H-indazol-3-ol derivatives” (Eur J Med Chem, 2013).
≈ marks a conversion by molar mass, not a printed value.

Key:
Type in all cases: functional
Bacillus thuringiensis = test: Antibacterial activity against Bacillus thuringiensis MTCC 6941 assessed as growth inhibition at 100 ug/disk after 24 hr by disk diffusion method; details: MTCC 6941, 24 h, read-out: DIZ
Outline: (§1)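 Disk diffusion on nutrient agar. Strains kept on NA slants at 37 °C and subcultured in nutrient broth before testing. A log-phase culture was spread on solidified medium, and sterile disks were loaded with compound from DMSO stock. DMSO served as control, with commercial antibiotics for reference. Plates ran 24 h at 37 °C, and inhibition zones (mm) were read in quadruplicate.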

Athelia rolfsii = test: Antifungal activity against Athelia rolfsii ITCC 6181 by food poisoning method; details: Agroathelia rolfsii
Outline: (§2)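 Poisoned food technique on PDA at several concentrations. A 5 mm mycelial plug from the growing edge of a 2-week-old colony was placed inoculum-side down at the plate centre. Plates incubated at 27 °C until control growth was nearly complete. Colony diameter measured, percent inhibition calculated against control, LC50 derived. Four replicates per treatment.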

Dickeya chrysanthemi = test: Antibacterial activity against Erwinia chrysanthemi ITCC B-40 assessed as as growth inhibition at 100 ug/disk after 24 hr by disk diffusion method; details: ITCC B-40, 24 h, read-out: DIZ; outline: as §1
Pseudomonas aeruginosa = test: Antibacterial activity against Pseudomonas aeruginosa MTCC 2581 assessed as growth inhibition at 100 ug/disk after 24 hr by disk diffusion method; details: MTCC 2581, 24 h, read-out: DIZ; outline: as §1
Xanthomonas oryzae = test: Antibacterial activity against Xanthomonas oryzae ITCC B-47 assessed as as growth inhibition at 100 ug/disk after 24 hr by disk diffusion method; details: ITCC B-47, 24 h, read-out: DIZ
Staphylococcus aureus = test: Antibacterial activity against Staphylococcus aureus MTCC 3160 assessed as growth inhibition at 100 ug/disk after 24 hr by disk diffusion method; details: MTCC 3160, 24 h, read-out: DIZ; outline: as §1
Bacillus pumilus = test: Antibacterial activity against Bacillus pumilus MTCC 2466 assessed as growth inhibition at 100 ug/disk after 24 hr by disk diffusion method; details: MTCC 2466, 24 h, read-out: DIZ; outline: as §1
Rhizoctonia solani = test: Antifungal activity against Rhizoctonia solani ITCC 5563 by food poisoning method; outline: as §2
Klebsiella pneumoniae = test: Antibacterial activity against Klebsiella pneumoniae MTCC 7028 assessed as growth inhibition at 100 ug/disk after 24 hr by disk diffusion method; details: MTCC 7028, 24 h, read-out: DIZ; outline: as §1
[1] = test system: Radical scavenging activity; test: Antioxidant activity assessed as DPPH free radical scavenging activity after 20 min by UV-Vis spectrophotometric analysis; design: concentration or dose not given beside the values
Outline: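 DPPH radical scavenging: samples were held at room temperature for 20 min in the dark, and absorbance was read at 517 nm. The control contained DMSO without compound, and methanol was used for baseline correction. Scavenging percentage was calculated from the absorbances.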

| SMILES | zone of inhibition at 100 µg/disc (Bacillus thuringiensis) [mm] | LC50 (Athelia rolfsii) [µg/mL] | zone of inhibition at 100 µg/disc (Dickeya chrysanthemi) [mm] | zone of inhibition at 100 µg/disc (Pseudomonas aeruginosa) [mm] | zone of inhibition at 100 µg/disc (Xanthomonas oryzae) [mm] | zone of inhibition at 100 µg/disc (Staphylococcus aureus) [mm] | zone of inhibition at 100 µg/disc (Bacillus pumilus) [mm] | LC50 (Rhizoctonia solani) [µg/mL] | zone of inhibition at 100 µg/disc (Klebsiella pneumoniae) [mm] | Activity [1] [%] |
| --- | --- | --- | --- | --- | --- | --- | --- | --- | --- | --- |
| CCOC(=O)C1C(=O)C=C(c2ccccc2)CC1c1ccccc1 (configuration not stated) | 0 | 304 (≈ 949 µM) | 0 | 0 | 0 | 0 | 0 | 207 (≈ 646 µM) | 10 | 3.33 |
| CCOC(=O)C1C(=O)C=C(c2ccc([N+](=O)[O-])cc2)CC1c1ccc2c(c1)OCO2 (configuration not stated) | 0 | 4310 (≈ 10500 µM) | 10 | 0 | 0 | 0 | 0 | 29 (≈ 70.8 µM) | 0 | 3.6 |
| CCOC(=O)C1C(=O)C=C(c2ccc(C)cc2)CC1c1cc(OC)c(OC)c(OC)c1 (configuration not stated) | 0 | 345 (≈ 813 µM) | 0 | 0 | 0 | 0 | 0 | 118 (≈ 278 µM) | 0 | 4.52 |
| CCOC(=O)C1C(=O)C=C(c2ccccc2)CC1c1ccc(OC)c(OC)c1 (configuration not stated) | 0 | 323 (≈ 849 µM) | 0 | 5 | 0 | 0 | 0 | 198 (≈ 520 µM) | 0 | 4.23 |
| CCCCC(O)(Cn1cncn1)c1ccc(Cl)cc1Cl (configuration not stated) [HEXACONAZOLE] |  | 1.27 (≈ 4.04 µM) |  |  |  |  |  | 1.12 (≈ 3.56 µM) |  |  |
| COc1ccc(/C=C/C(=O)c2ccc(C)cc2)cc1OC | 0 | 587 (≈ 2080 µM) | 0 | 0 | 0 | 0 | 0 | 107 (≈ 379 µM) | 0 | 0.71 |
| CCOC(=O)C1C(=O)C=C(c2ccccc2)CC1c1cc(OC)c(OC)c(OC)c1 (configuration not stated) | 0 | 365 (≈ 889 µM) | 0 | 0 | 0 | 0 | 0 | 139 (≈ 339 µM) | 0 | 1.69 |
| CCOC(=O)C1C(=O)C=C(c2ccc3c(c2)OCO3)CC1c1ccc(OC)cc1 (configuration not stated) | 0 | 380 (≈ 963 µM) | 0 | 0 | 0 | 0 | 0 | 396 (≈ 1000 µM) | 0 | 4.26 |
| CCOC(=O)C1C(=O)C=C(c2ccc(Cl)c(Cl)c2)CC1c1ccc(OC)cc1 (configuration not stated) | 0 | 6110 (≈ 14600 µM) | 0 | 0 | 0 | 0 | 0 | 1040 (≈ 2490 µM) | 0 | 2.92 |
| O=C(/C=C/c1ccccc1)c1ccccc1 [CHALCONE] | 0 | 674 (≈ 3240 µM) | 10 | 10 | 0 | 5 | 0 | 2.49 (≈ 12 µM) | 0 | 9.11 |
